Assay results of several laboratories.
Protocols differ between the studies behind these lines.
Target: Protein kinase C gamma type (PRKCG, Homo sapiens, UniProt P05129)

Compound	observed	action	technique	tested at	endpoint	value
CCN(CC)c1ccc(C2=NNC(=O)CC2C)cc1[N+](=O)[O-] (stereo not shown)	enzyme activity	inhibitor		10 µM	remaining activity	96%
CC(C)c1ccc(NC(=O)c2cccs2)c(-c2nc3ccccc3[nH]c2=O)c1	enzyme activity	inhibitor		1 µM	activity vs control	106%
CNC(=O)c1cc(Oc2ccc(NC(=O)Nc3ccc(Cl)c(C(F)(F)F)c3)cc2)ccn1	enzyme activity	inhibitor		10 µM	inhibition	9%
FC(F)(F)Oc1cccc(-c2cnc3ccc(-c4ccncc4)nn23)c1	enzyme activity	inhibitor	radiometric	1 µM	activity vs control	96%
Cc1ccc(NC(=O)c2ccc(C)c(C(F)(F)F)c2)cc1C#Cc1nn(C2CCC(O)CC2)c2ncnc(N)c12 (stereo not shown)	cell-free assay			10 µM	remaining signal	90%
CC/C(=N\NC(=O)NCc1cccc(O)c1)c1ccc(O)c(C)c1O	enzyme activity	inhibitor		0.1 µM	inhibition	3.6%
CC(C)(C)c1nc(-c2cccc(NS(=O)(=O)c3c(F)cccc3F)c2F)c(-c2ccnc(N)n2)s1	enzyme activity	inhibitor	radiometric	1 µM	remaining activity	102%
Cc1ccc(-n2nc(C(C)(C)C)cc2NC(=O)Nc2ccc(OCCN3CCOCC3)c3ccccc23)cc1	enzyme activity	inhibitor		10 µM	inhibition	7%
COc1cc2ncnc(Nc3ccc(Oc4ccccc4)cc3C)c2cc1OC	enzyme activity	inhibitor		1 µM	inhibition	-3%
CCOc1cc(-c2nncn2C)ccc1Nc1ncc2cc(C)nc(NCC(C)(C)C)c2n1	enzyme activity	inhibitor	FRET	1 µM	inhibition	< 15%
Cc1ccc(C(=O)NCc2ccsc2)cc1C#Cc1cn(C(C)C)c2ncnc(N)c12	enzyme activity	inhibitor		1 µM	activity vs control	97%
COc1cc(Cl)c(C(=O)N[C@@H](CN[C@H]2CC[C@@H](N)CC2)Cc2ccc(C#N)cc2)cc1-c1ccc(CN[C@H](C)c2ccc(C)cc2)o1	enzyme activity	inhibitor		1 µM	remaining activity	98%
O=C1NC(=O)c2cc(Nc3ccc(F)cc3)c(Nc3ccc(F)cc3)cc21	cell-free assay			0.5 µM	remaining signal	102%
CCN(CC)CCNC(=O)c1c(C)[nH]c(/C=C2\C(=O)Nc3ccc(F)cc32)c1C	enzyme activity	inhibitor		10 µM	inhibition	32%
COc1cc(Nc2cnc(C#N)c(O[C@H](C)CN(C)C)n2)ncc1-c1cnn(C)c1	enzyme activity	inhibitor	radiometric	1 µM	remaining activity	90%
O=C(Nc1cnn(-c2csc(C(=O)NC3COC3)c2)c1)Nc1c(F)cccc1Cl	enzyme activity	inhibitor		5 µM	remaining activity	98.3%
